Measured values gathered from unrelated publications.
Each line is one published result; the experiments were not run side by side.
Target: Activated CDC42 kinase 1 (TNK2, Homo sapiens, UniProt Q07912)

Compound | assay | setting | endpoint | result
CC(C)(O)[C@H]1CC[C@H](Nc2ccc3ncc(-c4cccc(C(F)(F)F)c4)n3n2)CC1 | enzyme activity, inhibitor | 1 µM | remaining activity | 5.31%
c1ccc(CNc2nc(N3CCOc4ccccc43)nc3c2CCCC3)cc1 | target engagement in cells, inhibitor, chemoproteomics | 20 mM | inhibition | -11.3%
COc1ccc2cc(OCC3(C(=O)O)CN(C(=O)c4ccc(F)cc4)C3)ccc2c1 | cell-free assay, competition with immobilised ligand | 1 µM | remaining binding | 100%
O=C1NC(=O)c2cc(Nc3ccc(F)cc3)c(Nc3ccc(F)cc3)cc21 | cell-free assay | 0.5 µM | remaining signal | 93.2%
O=S1(=O)N=C(NCc2ccc(OC(F)(F)F)cc2)Nc2cc(Cl)ccc21 | binding, competition with immobilised ligand | 10 µM | inhibition | > 90%
Cc1ccc(NC(=O)c2ccc(C)c(C(F)(F)F)c2)cc1C#Cc1nn(C2CCC(O)CC2)c2ncnc(N)c12 (centres unmarked) | cell-free assay | 10 µM | remaining signal | 4%
Cc1cc(NC(=O)c2cccc3cc(-c4cccc5[nH]nc(N)c45)ccc23)ccc1F | enzyme activity, inhibitor | 0.1 µM | activity vs control | 107%
Cc1ccc(C(=O)Nc2ccc(CN3CCN(C)CC3)c(C(F)(F)F)c2)cc1C#Cc1cnc2cccnn12 | enzyme activity, inhibitor | 23.5 nM | remaining activity | 100%
Cc1sc(C(=O)NC2COC2)cc1-n1cc(NC(=O)Nc2c(F)cccc2Cl)cn1 | enzyme activity, inhibitor | 10 µM | remaining activity | 106%
Cc1noc([C@H]2C[C@@H](c3ccc(C(F)(F)F)cc3)CN(C(=O)N3CCS(=O)(=O)C3)C2)n1 | cell-free assay, competition with immobilised ligand | 1 µM | remaining binding | 100%
CC(C)(C)c1nc2c(s1)c1nc(N)ncc1c1ccc(NS(=O)(=O)c3c(F)cccc3F)c(F)c12 | enzyme activity, inhibitor, radiometric | 1 µM | remaining activity | 75%
C[C@@H]1CN(c2cc(-c3nn(C)c4ccc(OC5(C)CC5)cc34)ncn2)C[C@H](C)O1 | cell-free assay, competition with immobilised ligand | 1 µM | remaining binding | 96%
CCCOc1ccc(OC)c(F)c1C(=O)c1ccc(C(=O)N[C@@H]2CNC[C@H]2NC(=O)c2ccc3[nH]ncc3c2)cc1 | enzyme activity, inhibitor | 10 µM | remaining activity | 92%
O=C(O)c1cc(-c2ccc(C3CCNCC3)cc2)c2ccc(-c3ccc(C(F)(F)F)cc3)cc2c1 | cell-free assay, competition with immobilised ligand | 1 µM | remaining binding | 100%
CC/C(=N\NC(=O)NCc1cccc(O)c1)c1ccc(O)c(C)c1O | enzyme activity, inhibitor | 0.1 µM | inhibition | -0.3%
CCCOc1ccc([C@H]2[C@H](C(=O)O)[C@@H](c3ccc4c(c3)OCO4)CN2CC(=O)Nc2c(CC)cccc2CC)cc1 | cell-free assay, competition with immobilised ligand | 1 µM | remaining binding | 100%
CS(=O)(=O)CCNCc1ccc(-c2ccc3ncnc(Nc4ccc(OCc5cccc(F)c5)c(Cl)c4)c3c2)o1 | cell-free assay | 0.5 µM | remaining signal | 97.5%
